SIRT5 block = inhibitors of human sirtuin-5 desuccinylase. hit rate 1.1% among 330,000. AID 652115. Q9NXA8. inhibition, % at 15 µM. Purified SirT5, succinyl-peptide AMC, trypsin-coupled fluorescence; in the data active = inhibition above about 15%
Target sequence (Q9NXA8 whole entry, looked up): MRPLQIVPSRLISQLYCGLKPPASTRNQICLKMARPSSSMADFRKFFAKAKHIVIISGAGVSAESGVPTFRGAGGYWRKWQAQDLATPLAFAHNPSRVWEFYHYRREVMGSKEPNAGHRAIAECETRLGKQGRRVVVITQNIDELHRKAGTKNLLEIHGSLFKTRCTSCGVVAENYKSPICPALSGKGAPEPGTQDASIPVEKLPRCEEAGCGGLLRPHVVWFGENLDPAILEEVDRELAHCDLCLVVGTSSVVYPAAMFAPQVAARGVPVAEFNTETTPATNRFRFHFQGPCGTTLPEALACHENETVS
FGF22 binding-1 = shifts melting point of recombinant human FGF22. AID 651658. activity (Tm shift, normalised), % at 9.99 µM. Q9HCT0. recombinant FGF22 thermal shift, SYPRO orange fluorescence; percent of sucrose octasulfate shift, DMSO zero. hit rate 1.5% among 340,000;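 active = mean Tm shift, scaled 0 neutral to 100 positive control, at about 1.3% or above, every replicate too, limit read from the data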
Target sequence (Q9HCT0 whole entry, looked up): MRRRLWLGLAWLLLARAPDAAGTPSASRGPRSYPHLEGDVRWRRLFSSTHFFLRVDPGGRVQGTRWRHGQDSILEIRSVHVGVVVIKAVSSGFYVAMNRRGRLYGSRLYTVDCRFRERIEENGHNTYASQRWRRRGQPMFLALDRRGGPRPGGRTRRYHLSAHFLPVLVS
FN deposit inh = fibronectin deposition inhibition. AH1F fibroblasts, Alexa488-fibronectin deposition fluorescence, overnight. inhibition, % at 12.6 µM. hit rate 0.086% among 350,000. AID 743247;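 active = mean inhibition across replicates of 30% or more, regardless of how many single replicates reach that level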;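 note: positive control wells lacked labelled fibronectin entirely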
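Material: AH1F fibroblast monolayer depositing Alexa488-labelled fibronectin into matrix / Amount: 10000 AH1F cells per well / Signal: fluorescence 485/525 nm / Medium: DMEM, 2% serum / Compound: single dose, pinned / Incubation: 1 h cell adhesion before compound, then overnight fibronectin incubation / Reagent: Alexa488-FN, 24 nM final / Read-out: inhibition of fibronectin deposition signal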
ERAP1 inh = blocks human ERAP1 aminopeptidase activity. recombinant ERAP1, Leu-AMC fluorescence, 60 min. Q9NZ08. hit rate 0.15% among 340,000. inhibition, % at 10.7 µM;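 active = mean replicate inhibition of at least 30%, or all replicates individually reaching that 30% level; inactive = mean below 30% and not every replicate reaching it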;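 note: 0% = neutral control wells and 100% = L-leucinethiol positive control wells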
PGC1a acetyl inh = lowers PGC1a acetylation signal in U2OS cells; AlphaScreen anti-acetyl-lysine; with virally co-expressed GCN5 acetyltransferase; inhibition, % at 15.6 µM; hit rate 0.17% among 350,000;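 active = every replicate shows inhibition of at least 40%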;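 note: 0% = neutral control wells and 100% = positive control wells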
FGF22 binding-2 = FGF22 (human) binding in thermal shift; shares compounds with FGF22 binding-1; recombinant FGF22 thermal shift, SYPRO orange fluorescence; thermal shift activity, °C (ΔTm) at 38 µM; hit rate 2% among 1,000; AID 720646;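 active = fitted rise in melting shift crosses a set limit at or below the top valid dose tested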
SYPRO no-protein = shows thermal shift signal without protein, FGF22 counter-screen. hit rate 2% among 1,000. shares compounds with FGF22 binding-1. AC50, µM (series often up to 38 µM). AID 743019. compound-only SYPRO orange thermal shift counter-screen, no protein;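 active = rising signal whose fitted curve reaches the 0.54 level within the top valid dose, showing a melting point, actives reach about 13 µM in these data; inactive = the rest, including activity in the opposite direction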; note: value is where the raw curve crosses a fixed level and not half-maximal
Active calls of the source: *; i = inactive; . = not tested or not shown; ! = not confirmed by another sample; [ ] = remark or other dose. A selection: hits, their analogues and other compounds. The true share with any hit is near 2.2%.

SMILES | SIRT5 block | FGF22 binding-1 | FN deposit inh | ERAP1 inh | PGC1a acetyl inh | FGF22 binding-2 | SYPRO no-protein
COc1ccccc1C#Cc1ccc2c(c1)[C@H]1[C@H](CCN1S(=O)(=O)c1ccc(C)cc1)[C@H](CO)N2 | . | 0 | 9 | . | -17 | . | .
COc1ccc(CCNC(=O)c2cc(C3CC3)on2)cc1OC | -5 | 0 | 2 | . | . | . | .
O=C(C1CC1)N1CC2(C1)[C@H](c1ccccc1)[C@@H](CO)N2Cc1ccc(Cl)cc1 | -4 | 2.9* | -3 | 0 | -27 | 0.16[42 µM] | i
C[C@@H]1CN([C@@H](C)CO)C(=O)c2cccc(NS(=O)(=O)c3cn(C)cn3)c2O[C@H]1CN(C)CC1CC1 | -4 | 0 | . | 2 | 6 | . | .
O=C(Nc1ccc(Cl)cc1)N[C@H]1CC[C@H](CCNC(=O)c2cc(Cl)cc(Cl)c2)O[C@@H]1CO | -1 | 2.5* | -4 | 0 | -5 | -0.3 | i
COc1ccc2c3c(n(C)c2c1)[C@H](CO)N(Cc1ccccc1)CC31CCN(S(C)(=O)=O)CC1 | 7 | 0 | . | -5 | . | . | .
Cc1ccc(S(=O)(=O)N(C)C[C@H]2Oc3ncc(Br)cc3C(=O)N([C@@H](C)CO)C[C@H]2C)cc1 | -3 | 5.3* | . | 0 | -9 | 0.11[42 µM] | i
COc1cc(/C=N/N=C(N)N)ccc1OCc1ccc(Cl)cc1 | 0 | 0 | 4 | -157 | . | . | .
COc1cc(/C=N/NC(=O)c2ccncc2)ccc1OCC(=O)Nc1cccc([N+](=O)[O-])c1 | 2 | 1.9* | -2 | 2 | -1 | -0.027 | i
O=C(O)CN1C(=O)c2ccc(Oc3cccc4c3C(=O)N(CC(=O)O)C4=O)cc2C1=O | . | . | 0 | . | 1 | . | .
CN(C(=O)Cn1nnc2ccccc2c1=O)C1CCCCC1 | 2 | 1.8* | -11 | -2 | . | 0.092 | i
COC(=O)CCS(=O)(=O)c1ccc(Cl)c(Cl)c1 | . | . | 1 | . | . | . | .
COc1ccc2c3c(n(C)c2c1)[C@@H](CO)N(C(=O)Nc1ccc(F)cc1)CC31CN(C(=O)NC2CCCC2)C1 | 3 | 0 | . | 1 | -1 | . | .
O=[N+]([O-])c1ccc(S(=O)(=O)Nc2nnc(C(F)(F)F)s2)cc1 | 1 | 1.5* | -7 | 1 | -14 | -0.06 | i
CC(C)C#Cc1cnc2c(c1)C(=O)N([C@@H](C)CO)C[C@H](C)[C@@H](CN(C)C(=O)c1cnccn1)O2 | -1 | 1.5* | -5 | -6 | 5 | 0.039[42 µM] | i
O=C(Nc1ccc(CN2CCOCC2)cc1)c1ccc(Cl)cc1 | 1 | 0 | -1 | -1 | . | . | .
O=[N+]([O-])c1ccc(N/N=C/c2ccc[nH]2)cc1 | 4 | 3.1* | -12 | 4 | . | 0.23 | i
COCC(=O)N(C)C[C@H]1Oc2cc(C3=CCCCC3)ccc2S(=O)(=O)N([C@H](C)CO)C[C@H]1C | -2 | 0 | . | 0 | -10 | . | .
O=C(c1ccccc1)N1CC(=O)N2[C@H](C1)[C@@H](c1ccc(C#CC3CC3)cc1)[C@@H]2CO | -4 | 1.8* | . | 4 | 1 | 0.055[42 µM] | i
C[C@@H](NC(=O)C[C@H]1C=C[C@@H](NC(=O)Nc2ccc3c(c2)OCO3)[C@@H](CO)O1)c1ccccc1 | -3 | 0 | -9 | 1 | 5 | . | .
CO[C@H]1CN(C)C(=O)c2ccc(NC(=O)C3CCC3)cc2OC[C@H](C)N(C(=O)CN(C)C)C[C@H]1C | . | . | . | . | -8 | . | .
c1ccc(CC2CCN(c3nnnn3-c3ccccc3)CC2)cc1 | . | . | . | . | -13 | . | .
CCC(=O)N1[C@@H](CO)[C@H](c2ccccc2)C12CN(C(=O)NC1CCCC1)C2 | -2 | . | . | 3 | . | . | .
COc1ccc(/C(=N\Nc2ccccc2C(=O)O)c2ccccc2)cc1 | 0 | 1.8* | -6 | 1 | . | 0.19 | i
O=[N+]([O-])c1cccc(S(=O)(=O)Nc2ccc(S(=O)(=O)Nc3nccs3)cc2)c1 | -2 | 1.6* | 1 | 7 | . | 0.084 | i
SMILES | SIRT5 block | FGF22 binding-1 | FN deposit inh | ERAP1 inh | PGC1a acetyl inh | FGF22 binding-2 | SYPRO no-protein
COc1ccc(/C(O)=C2/C(=O)C(=O)N(CCCN3CCOCC3)C2c2ccc(OC)cc2)cc1 (stereo not given) | 81* | 0 | -8 | 0 | 9 | . | .
CN(C)CC(=O)Nc1ccc2c(c1)[C@@H]1C[C@@H](CC(=O)NCc3ccc4c(c3)OCO4)O[C@@H](CO)[C@@H]1O2 | -2 | 0 | -1 | -2 | 0 | . | .
C/C(=N\NC(=O)c1cccc(S(=O)(=O)N2CCOCC2)c1)c1ccc(O)cc1 | 1 | 0 | 3 | 0 | -5 | . | .
CC(C)CC(=O)Nc1ccc(F)c(Cl)c1 | . | . | -2 | . | . | . | .
CCc1ccc2nc(N)sc2c1 | -5 | 2.4* | -6 | 3 | . | -0.067 | i
COc1ccc(S(=O)(=O)N(C)C[C@H]2Oc3c(NC(=O)Nc4ccc(C(F)(F)F)cc4)cccc3C(=O)N([C@@H](C)CO)C[C@H]2C)cc1 | 7 | 0 | -5 | 1 | 4 | . | .
CO[C@H]1CN(C)C(=O)c2cc(NC(=O)C3CCCC3)ccc2OC[C@H](C)N(C(=O)CC2CC2)C[C@H]1C | 2 | 0 | . | 1 | 6 | . | .
COc1ccc(-c2ccc3c(c2)[C@@H]2[C@@H](CCN2S(=O)(=O)c2ccc(OC)cc2)[C@H](CO)N3C)cc1 | 13 | 0 | 4 | 0 | -15 | . | .
O=c1c2ccccc2[nH]c2ccc(F)cc12 | -8 | 1.5* | . | -12 | -14 | -0.051 | i
Cc1ccccc1-c1ccc2c(c1)O[C@@H](CN(C)C(=O)c1ccccn1)[C@H](C)CN([C@@H](C)CO)S2(=O)=O | -2 | 0 | 1 | -4 | -11 | . | .
O=C(Cc1ccncc1)NCC[C@@H]1CC[C@H](NC(=O)C2CC2)[C@H](CO)O1 | 1 | 0 | 0 | 0 | 7 | . | .
CC(C)NC(=O)Nc1cccc2c1O[C@@H](CN(C)Cc1ccc(C(=O)Nc3ccccc3N)cc1)[C@@H](C)CN([C@H](C)CO)C2=O | . | 1.5* | -2 | 1 | 1 | 0.17 | i
Oc1[nH]c2ccc(Br)cc2c1N=Nc1ccc(C(F)(F)F)cn1 | -1 | 44* | 6 | 0 | 3 | . | .
C[C@H]1CN([C@@H](C)CO)C(=O)c2cc(NS(=O)(=O)c3ccccc3)ccc2O[C@@H]1CN(C)Cc1ccc(C(=O)O)cc1 | -5 | 1.3* | -14 | 0 | -9 | 0.095 | i
CC1(C(=O)NS(=O)(=O)c2cccc(Cl)c2)CCN1C(=O)Cc1ccc(-c2ccccc2)cc1 (stereo not given) | . | 1.9* | 3 | -2 | 5 | 0.083 | i

Assay outcomes deposited in PubChem by Broad Institute.
